Source: PubChem BioAssay (SRMLSC)
This is one part of a sample in which hits are shown more often than they occur.
PostGolgi yeast: growth inhibition of a yeast mutant, post-Golgi transport screen. post-Golgi transport phenotypic cell assay. inhibition, % at 10 µM. 98,000 tested, 0.9% active. AID 739;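 note: yeast cells grown in 1536-well plates; yeast grown about 18 h at 30C before absorbance read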
Yeast life ext: yeast lifespan extension; AID 775; S. cerevisiae growth with nicotinamide, OD615; deaD strain in restrictive glucose medium; inhibition of the nicotinamide effect, % at 10 µM; 130,000 tested, 0.68% active;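 active = inhibition above a set limit, placed 3 SD over the median of all compounds, cut at about 26% in these data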
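assay system = DeaD-strain S. cerevisiae | measured by = absorbance at 615 nm | probe or stimulus = nicotinamide 1.5 mM | buffer or medium = CSMM-D glucose medium, restrictive | times = 48 h at 30 °C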
PostGolgi ctrl: growth of the yeast control strain, post-Golgi counter-screen; AID 738; efflux-deficient yeast background strain, growth absorbance A615, 16 h; inhibition, % at 10 µM; 98,000 tested, 5% active
Yeast growth inh: reduces growth of yeast BB579 in restrictive medium; S. cerevisiae BB579 growth, OD615, 48 h; inhibition, % at 10 µM; 140,000 tested, 0.51% active; AID 804;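 active = inhibition above a set limit, 3 SD over the mean compound inhibition, cut at about 44% in these data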
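Assay system: S. cerevisiae DeaD strain BB579 yeast. Medium: CSMM-D restrictive synthetic medium containing dextrose (glucose). Times: 4 h cell preincubation, 48 h compound exposure, 30 °C humidified. Signal: OD615 turbidity measurement. Benchmarks: positive control amphotericin B 10 µg/mL.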
Of the large screens only hits and unclear results are named; the others gave an inactive call. Cut-off read from the data, not from the text of the source, unless noted: active = inhibition above about 30%; inactive = the rest.

CCCc1cc(-c2n[nH]c(=S)n2C(C)c2ccccc2)cs1 (centres undefined)	PostGolgi ctrl 42, Yeast growth inh 50
O=[N+]([O-])c1ccc2nc(-c3ccccc3)[nH]c2c1	none (no result: PostGolgi yeast, PostGolgi ctrl)
CCCC(=Nc1ccc(N)cc1)C1=C(O)C(C(=O)OC)C(C)(C)CC1=O (centres undefined)	Yeast life ext 44.0
CC(=O)c1c(C(C)=O)c(C)n(NC(=O)c2cccnc2)c1C	Yeast life ext 45.8
CCc1nc(SCCO)c2oc3ccccc3c2n1	none
Cc1c(-c2nc(N)nc(Nc3ccccc3)n2)oc2ccccc12	PostGolgi yeast 33.3, PostGolgi ctrl 77.6
CCOC(=O)Cc1nnc2c(Nc3ccccc3F)nc3nonc3n12	PostGolgi ctrl 34.4
Cn1c(Cn2nnc(-c3ccccc3)n2)nnc1SCc1ccccc1Cl	none
Cc1nonc1NC(=O)CSc1nc(C2CCCCC2)nc2ccccc12	Yeast life ext 61.3
COc1ccc(/C=N/N2CCN(C3c4ccccc4-c4ccccc43)CC2)cc1O	none (no result: PostGolgi yeast, PostGolgi ctrl)
Cc1nc(Cl)c(C(=O)NC(=O)NCc2ccccc2)c(C)c1Cl	none (no result: PostGolgi yeast, PostGolgi ctrl)
O=C(c1ccccc1)c1ccccc1N/C=C/c1nnnn1-c1ccccc1	PostGolgi ctrl 34.6
CC1(C)Cc2c(C#N)c(SCc3ccccc3)nc(N3CCOCC3)c2CO1	PostGolgi ctrl 38.0
CCn1c2ccccc2c2cc(/C=N/NC(=O)c3ccccc3C)ccc21	none (no result: PostGolgi yeast, PostGolgi ctrl)
Cc1cc(/C=C(/C#N)c2nc3ccccc3[nH]2)c(C)n1-c1cccc([N+](=O)[O-])c1	PostGolgi yeast 34.4
CN(C)Cc1c(O)c(Cl)cc2c3c(c(=O)oc12)CCCC3	Yeast life ext 30.3
Cc1sc2nc(CSc3cccc(C(F)(F)F)c3)[nH]c(=O)c2c1C	none (no result: PostGolgi yeast, PostGolgi ctrl)
CNC(=O)C12CC3CC(CC(Cl)(C3)C1)C2	none (no result: PostGolgi yeast, PostGolgi ctrl)
CCCCN(CCCC)C(=S)NC(=O)c1ccccc1Cl	none (no result: PostGolgi yeast, PostGolgi ctrl)
COc1ccc(S(=O)(=O)N2CC3C4C=CC(C4)C3C2)cc1 (centres undefined)	PostGolgi ctrl 47
O=C1C(Cl)=C(NCC2CCCO2)C(=O)N1C1CCCCC1 (centres undefined)	PostGolgi ctrl 41.2
COc1ccc(OC)c(Nc2nc(-c3cccs3)cs2)c1	none
O=C(NC(=S)NCc1ccccc1)C1CCCCC1	none
Cc1nonc1C(=O)N/N=C/c1cccc(O)c1	none (no result: PostGolgi yeast, PostGolgi ctrl)
Fc1ccc(N2CCN(C(c3cccs3)c3nnnn3CCc3ccccc3)CC2)cc1 (centres undefined)	PostGolgi ctrl 37
O=C1CCCN1CCCN1C(=O)N[C@@H](Cc2ccccc2)C1=O	PostGolgi ctrl 35.2
COc1cccc(C(=O)N2CCN(C3CCC(c4ccccc4)CC3)CC2)c1OC (centres undefined)	PostGolgi yeast 94, PostGolgi ctrl 54
CCOC(=O)CC(C)(C)/C(C)=N/Nc1ccc([N+](=O)[O-])cc1[N+](=O)[O-]	none (no result: PostGolgi yeast, PostGolgi ctrl)
Cc1ccc(S(=O)(=O)N(Cc2ccc(Cl)cc2)c2ccccc2C(=O)NCc2ccco2)cc1	none (no result: PostGolgi yeast, PostGolgi ctrl)
O=C1N=C(N2CCCCC2)SC1=C1CCCCC1	none
FC(F)(F)c1cccc(-c2nnc(-c3ccccc3)c(N3CCOCC3)n2)c1	PostGolgi ctrl 35.0
Fc1ccc(COc2ccc(/C=N/n3cnnc3)cc2)cc1	PostGolgi ctrl 34.9
COc1ccc2c(c1)C1CC(C)(NC(=O)C1S(=O)(=O)c1ccc(F)cc1)O2 (centres undefined)	none (no result: PostGolgi yeast, PostGolgi ctrl)
Cc1cccc(C)c1OCC(=O)N=Nc1c(O)[nH]c2ccc(Br)cc12	PostGolgi ctrl 37.6
NC(=O)NCc1ccc(Cl)cc1	Yeast life ext 58.6
Cc1cccc(N=C2N=C(N)c3ccccc32)c1	PostGolgi ctrl 33.1
CCOc1ccc(NC2=NC(C(=O)NCc3ccccc3)CC(=O)N2)cc1 (centres undefined)	none
CCOC(=O)c1cnn(-c2ccccc2)c1-n1cccc1C(=O)C(=O)Nc1ccc(OC)cc1	none
Cc1ccnc(N=Cc2c(O)ccc3oc4c(c23)CCCC4)c1	Yeast life ext 45 (no result: PostGolgi yeast, PostGolgi ctrl)
O=C(c1ccc(OCC2CCCO2)cc1)N1CCN(c2ccccc2)CC1 (centres undefined)	none
c1ccc(-c2ccccc2-c2nc(-c3cccnc3)no2)cc1	PostGolgi yeast 38.5, PostGolgi ctrl 33.7
Cc1nn(C)cc1/C=C(/C#N)C(N)=O	none (no result: PostGolgi yeast, PostGolgi ctrl)
CSc1ccc(S(=O)(=O)NC2CCCCCC2)cc1	PostGolgi ctrl 69.8
CCc1ccc2nc(N3C(=O)C(O)=C(C(=O)c4ccco4)C3c3cccs3)sc2c1 (centres undefined)	Yeast life ext 44.7, PostGolgi ctrl 35.7
CCCN(CCC)C(=O)CC(c1ccccc1)c1cc(Br)ccc1O (centres undefined)	PostGolgi ctrl 47.0
Cc1nnc2sc(SCC(=O)Nc3nccs3)nn2c1=O	none (no result: PostGolgi yeast, PostGolgi ctrl)
COC(=O)c1ccc(C)c(NC(=O)CN(c2cc(OC)ccc2OC)S(C)(=O)=O)c1	none
C=CCNC1=C(Cl)C(=O)N(c2ccccc2Cl)C1=O	PostGolgi ctrl 34.0
Cc1cc(NC(=O)Cn2c(C)nc3ccccc3c2=O)ccc1Br	none
O=C(NCc1ccccc1)c1c(O)c2cccc3c2n(c1=O)CCC3	none
N#C/C=C(/N)N1CCN(c2ccc(Cl)c(Cl)c2)CC1	PostGolgi yeast 32.4
O=C1CCCC/C1=N\Nc1ccc(OCc2ccccc2)cc1	Yeast growth inh 92.0 (no result: PostGolgi yeast, PostGolgi ctrl)
O=C1N2c3ccccc3CCc3cccc(c32)C1(O)C(F)(F)F (centres undefined)	PostGolgi ctrl 50
Cc1ccc(C)c(-n2nnnc2SCC(=O)NCCC2=CCCCC2)c1	PostGolgi ctrl 38.6
Cc1ccc(NC(=O)Nc2cccs2)cc1	PostGolgi ctrl 37.9
c1ccc(CCn2nnnc2C(c2cccnc2)N2CCN(c3ccccc3)CC2)cc1 (centres undefined)	PostGolgi yeast 62, PostGolgi ctrl 43
Cc1cnn(-c2ccc3nnc(-c4ccc(Cl)cc4)n3n2)c1	none
CCc1nc(N(CC)CC)c2oc3ccccc3c2n1	PostGolgi ctrl 36
CCn1c(N2CCN(C(=S)NCCc3ccccc3)CC2)nc2ccccc21	PostGolgi ctrl 31.4
CCC(C)(C)C1CCC(=NNC(=O)c2ccoc2C)CC1 (centres undefined)	none
O=C(c1noc2c1CCc1ccccc1-2)N1CCOCC1	none
O=C(Nc1ccon1)c1csc2c1CCCC2	PostGolgi ctrl 32
Brc1cc(Br)c2nc(-c3ccc(N4CCOCC4)cc3)ccc2c1	PostGolgi ctrl 36.5
Cc1ccn2c(NCc3ccc4c(c3)OCO4)c(-c3ccc(O)cc3)nc2c1	PostGolgi ctrl 36
CCOC(=O)Cc1csc(NC(NC(=O)OCC)(C(=O)OCC)C(F)(F)F)n1 (centres undefined)	none (no result: PostGolgi yeast, Yeast life ext, PostGolgi ctrl)
CC(C)NS(=O)(=O)c1ccc(Oc2ncc(C(F)(F)F)cc2Cl)cc1	none
COC(=O)c1c(CSc2ccc(C)c(C)c2)noc1C(=O)NCc1ccc(OC)cc1	none
CCOCC(=O)Nc1nc2c(s1)C(=O)CC(C)(C)C2	Yeast growth inh 45.0
Cc1ccc(-c2nc(N)sc2-c2ccccc2)cc1C	Yeast growth inh 79 (no result: PostGolgi yeast, PostGolgi ctrl)
O=C(c1ccccc1)N1CC(COc2ccccc2)OC(c2ccco2)O1 (centres undefined)	Yeast life ext 26.7
CSc1cccc(NC(=O)CSc2nc3ccccc3o2)c1	none
CCOC(=O)c1ccc(-n2[nH]c(-c3ccccc3)cc2=O)cc1	Yeast growth inh 96.9
